In brackets after ≈: the same amount, converted by molar mass. Activity calls are given as the source filed them. The calls are words filed in the database; no cut-off is given here.
How the values were obtained:
[1] = Metabolic stability in human liver microsomes assessed as apparent decay constant by HPLC analysis; type: ADME, Microsome
Method in brief: (§1)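 Compound incubated with human liver microsomes plus an NADPH-generating system. Log % of compound recovered (100% at 0 min) was plotted against incubation time and fitted to a monoexponential decay. Controls were boiled microsomes, or microsomes without NADPH-GS, at 37 °C for 60 min.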

HeLa [2] = assay: Induction of cell morphological changes in human HeLa cells at 10 uM measured after 3 hrs by LysoTracker Red staining based microscopic analysis; type: functional
Method in brief: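 Living HeLa cells were treated at 10 μM, or with BafA1 at 300 nM, for 3 h, then incubated with 75 nM LysoTracker red. Cells were imaged by spinning disc microscopy at 37 °C, 5% CO2.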

[3] = Metabolic stability in human liver microsomes assessed as half life by HPLC analysis; type: ADME, Microsome; method in brief: as §1
[4] = Aqueous solubility of the compound in pH 3 measured after 24 hrs by HPLC/DAD/UV analysis; type: physicochemical; conditions: aqueous solution at pH 3, pH 3
Method in brief: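 Solubility in aqueous buffer at pH 3, measured by HPLC after 24 h.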

[5] = biological target: Mitogen-activated protein kinase; ERK1/ERK2 (Homo sapiens) (UniProt P27361+P28482); assay: Inhibition of ERK1/2 phosphorylation in human HL-60 cells at 10 uM measured after 2 hrs by Immunoblotting analysis; type: cell-based
Method in brief: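 HL-60 cells were treated at 10 μM or with DMSO vehicle for 2 h. Phospho-NF-κB and phospho-Erk1/2 were immunoblotted and quantified by densitometry relative to β-tubulin. Data are mean ± SD (n = 2), analysed by one-way ANOVA.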

[6] = Mutagenicity in Salmonella typhimurium TA98 in presence of rat liver S9 fraction at 0.3 to 60 uM by AMES test; type: toxicity, subcellular; conditions: salmonella enterica subsp. enterica serovar typhimurium, s9, 60 µM; dose 0.3-60 µM
[7] = Mutagenicity in Salmonella typhimurium TA100 in absence of rat liver S9 fraction at 0.3 to 60 uM by AMES test; type: toxicity; conditions: salmonella enterica subsp. enterica serovar typhimurium, s9, 60 µM; dose 0.3-60 µM
[8] = Cytotoxicity against human TR146 cells assessed as reduction in cell viability measured after 48 hrs by alamar blue viability assay; type: functional, cell-based; conditions: TR146, 48 h
Method in brief: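 Oral squamous carcinoma cells were exposed for 48 h to at least 8 increasing concentrations. Viability was read by AlamarBlue. IC50 is the concentration that halves viability, taken as the mean ± SD of at least three independent experiments.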

SCC-4 [9] = assay: Induction of autophagy in human SCC-4 cells assessed as decrease in UlK1 protein level at 10 uM in measured after 24 hrs by Immunoblotting analysis; type: functional, cell-based
Method in brief: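 SCC4 cells under basal conditions were treated at 10 μM for 24 h. Autophagy-related proteins were immunoblotted, and densitometry was expressed as a ratio normalised to vehicle control.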

[10] = Mutagenicity in Salmonella typhimurium TA98 in absence of rat liver S9 fraction at 0.3 to 60 uM by AMES test; type: toxicity; conditions: salmonella enterica subsp. enterica serovar typhimurium, s9, 60 µM; dose 0.3-60 µM
HL-60 = assay: Induction of autophagy in human HL-60 cells assessed as increase in LC3-II protein level at 10 uM in presence of chloroquine […] by Immunoblotting analysis; type: functional, cell-based
[11] = Cytotoxicity against human Primary oral epithelial cells assessed as inhibition of cell growth measured after 24 hrs by neutral red uptake assay; type: toxicity, cell-based
Method in brief: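 Neutral red uptake viability test. NIH3T3 fibroblasts or primary human oral epithelial cells were exposed to compound at 0.1 to 120 μM. EC50 was derived, with SD below 5%.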

HeLa [12] = assay: Cytotoxicity against human HeLa cells overexpressing tubulin beta3 assessed as inhibition of cell growth measured after 48 hrs by MTT assay; type: functional, cell-based
Method in brief: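 MTT assay. Cells were exposed for 48 h to increasing concentrations of compound. Ovarian A2780 was paired with its P-gp-overexpressing A2780AD counterpart, and HeLa with HeLa β3, which overexpresses the tubulin β3 isotype. IC50 is the mean ± SD of three independent experiments.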

HeLa [13] = assay: Induction of morphological changes in human HeLa cells assessed as increase in actin stress fibres at 10 uM incubated for 3 hrs by phalloidin staining based laser scanning confocal microscopic analysis; type: functional, cell-based
Method in brief: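 HeLa cells in growth medium were treated at 1 or 10 μM, with BafA1 300 nM as reference, for 3 h. Cells were fixed in 4% PFA, stained with anti-GM130 for the Golgi and AF647-phalloidin for actin, and imaged by laser scanning confocal microscopy.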

[14] = Cytotoxicity against human FLO-1 cells assessed as inhibition of cell growth measured after 72 hrs by MTT assay; type: functional, cell-based; conditions: FLO-1, 72 h
Method in brief: (§2)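 Oesophageal adenocarcinoma lines were exposed to at least 8 increasing concentrations for 72 h. Viability was measured by MTT. IC50 is the mean ± SD of at least three independent experiments.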

TR146 = assay: Induction of apoptosis in human TR146 cells assessed as increase in apoptotic cells at 0.5 uM after 48 hrs by Annexin V-FITC/PI staining based flow cytometry method; type: functional, cell-based
Method in brief: (§3)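 Ca9.22 or TR146 cells were seeded at 30×10^4 cells/mL and treated with 500 nM compound or 1% EtOH (v/v) vehicle for 48 h. Annexin V/PI staining was read by flow cytometry, gating 10,000 cells on vehicle-treated cells. Data are mean ± SEM (n = 3).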

OE19 = assay: Cytotoxicity against human OE19 cells assessed as inhibition of cell growth measured after 72 hrs by MTT assay; type: functional, cell-based; conditions: OE19, 72 h; method in brief: as §2
Tubulin (Homo sapiens) = Tubulin (Homo sapiens) (UniProt P68371+Q9H4B7+P0DPH7+P68366+Q13509+Q71U36+P04350+Q3ZCM7+P07437+P68363+Q9BQE3+Q6PEY2+Q13885+Q9BVA1+Q9BUF5); assay: Binding affinity to tubulin (unknown origin) using podophyllotoxin by Competition assay; type: protein-complex assay
Method in brief: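 Fluorescence competition: compound and tubulin at equal concentrations (0.1, 0.5 or 1 μM each) titrated with podophyllotoxin up to 10 μM; excitation 350 nm, emission read at 450 nm on plate reader; displacement judged as fluorescence decrease.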

SCC-4 [15] = assay: Induction of apoptosis in human SCC-4 cells assessed as increase in apoptotic cells at 0.5 uM after 48 hrs by Annexin V-FITC/PI staining based flow cytometry method; type: functional, cell-based
Method in brief: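 SCC4 cells were treated at 0.5 or 2 μM for 48 h, then stained with Annexin V/PI and analysed by flow cytometry. Data are mean ± SEM of three independent experiments, with an unpaired one-tailed t-test versus vehicle.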

Ca9-22 = assay: Induction of apoptosis in human Ca9-22 cells assessed as increase in apoptotic cells at 0.5 uM after 48 hrs by Annexin V-FITC/PI staining based flow cytometry method; type: functional, cell-based; method in brief: as §3
Albumin = Albumin (Bos taurus, UniProt P02769); assay: Binding affinity to bovine serum albumin assessed as increase in fluorescence intensity; conditions: cattle
Method in brief: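 Saturation assay: compound fixed at 1 μM was incubated with increasing amounts of BSA. Fluorescence was read with excitation at 350 nm and emission at 450 nm in a plate reader.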

Sequence of Mitogen-activated protein kinase; ERK1/ERK2 (Homo sapiens) (P27361 whole entry, looked up): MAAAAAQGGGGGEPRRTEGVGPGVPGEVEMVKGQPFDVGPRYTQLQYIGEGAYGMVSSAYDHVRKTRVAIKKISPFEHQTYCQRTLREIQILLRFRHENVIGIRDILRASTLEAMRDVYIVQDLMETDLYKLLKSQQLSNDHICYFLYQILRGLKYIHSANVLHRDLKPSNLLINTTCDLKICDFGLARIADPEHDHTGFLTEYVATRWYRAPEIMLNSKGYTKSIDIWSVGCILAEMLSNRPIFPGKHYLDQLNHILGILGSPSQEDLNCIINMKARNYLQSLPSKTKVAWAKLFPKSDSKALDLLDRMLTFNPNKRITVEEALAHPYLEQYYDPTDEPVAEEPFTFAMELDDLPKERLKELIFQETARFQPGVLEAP
Sequence of Mitogen-activated protein kinase; ERK1/ERK2 (Homo sapiens) (P28482 whole entry, looked up): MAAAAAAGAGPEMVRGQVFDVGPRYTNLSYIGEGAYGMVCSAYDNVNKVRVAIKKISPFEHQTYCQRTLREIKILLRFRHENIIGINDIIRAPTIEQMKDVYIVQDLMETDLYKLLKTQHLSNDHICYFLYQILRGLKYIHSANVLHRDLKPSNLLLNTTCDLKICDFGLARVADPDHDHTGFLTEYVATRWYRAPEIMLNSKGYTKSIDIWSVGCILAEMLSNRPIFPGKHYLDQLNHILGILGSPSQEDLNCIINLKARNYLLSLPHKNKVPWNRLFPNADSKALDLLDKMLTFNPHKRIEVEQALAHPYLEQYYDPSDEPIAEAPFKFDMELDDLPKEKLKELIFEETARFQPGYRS
Sequence of Albumin (P02769 whole entry): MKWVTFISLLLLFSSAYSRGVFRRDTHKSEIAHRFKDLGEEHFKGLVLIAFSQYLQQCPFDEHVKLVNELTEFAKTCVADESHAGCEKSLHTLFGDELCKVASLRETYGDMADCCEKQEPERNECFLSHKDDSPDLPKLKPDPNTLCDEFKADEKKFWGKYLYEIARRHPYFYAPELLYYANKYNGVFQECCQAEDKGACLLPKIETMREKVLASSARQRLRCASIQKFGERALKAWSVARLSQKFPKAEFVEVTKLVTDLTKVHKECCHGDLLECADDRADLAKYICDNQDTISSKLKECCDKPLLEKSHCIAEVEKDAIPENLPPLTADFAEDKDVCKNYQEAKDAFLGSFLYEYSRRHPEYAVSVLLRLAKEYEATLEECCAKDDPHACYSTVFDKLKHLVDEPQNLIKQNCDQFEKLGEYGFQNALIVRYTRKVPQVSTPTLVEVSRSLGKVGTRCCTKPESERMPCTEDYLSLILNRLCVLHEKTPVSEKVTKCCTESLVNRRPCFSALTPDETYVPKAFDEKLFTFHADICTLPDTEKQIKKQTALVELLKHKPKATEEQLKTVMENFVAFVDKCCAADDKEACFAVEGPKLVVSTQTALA

| Structure (SMILES) | k el [1] | Activity (HeLa [2]) | half-life [3] | solubility at 24 h [4] | inhibition [5] | Activity [6] | Activity [7] | IC50 [8] | Activity (SCC-4 [9]) | Activity [10] | Activity (HL-60) | EC50 at 24 h [11] | also measured |
| --- | --- | --- | --- | --- | --- | --- | --- | --- | --- | --- | --- | --- | --- |
| O=C(OC1=C(c2cccc3ncccc23)Oc2cc3ccccc3cc2-n2cccc21)C1CCNCC1 | 0.000127 s⁻¹ | Active | 1.52 h | 271 µM (≈ 132 µg/mL) | Active | Non-Toxic | Non-Toxic | 4500 nM | Active | Non-Toxic | Active | 45000 nM | – |
| CN1CCN(C(=O)OC2=C(c3cccc4ncccc34)Oc3cc4ccccc4cc3-n3cccc32)CC1 | 0.000367 s⁻¹ | Active | 0.513 h | 204 µM (≈ 103 µg/mL) | Active | Non-Toxic | Non-Toxic | 880 nM | Active | Non-Toxic | Active | 45000 nM | IC50 (HeLa [12]): 331 nM; Activity (HeLa [13]): Active; IC50 [14]: 400 nM; Activity (TR146): Active; IC50 (OE19): 730 nM; Activity (Tubulin (Homo sapiens)): Active; Activity (SCC-4 [15]): Active; Activity (Ca9-22): Active; Activity (Albumin): Active |

Reference: ChEMBL document CHEMBL5154824, “Design and synthesis of multifunctional microtubule targeting agents endowed with dual pro-apoptotic and anti-autophagic efficacy” (Eur J Med Chem, 2022)
